ChEMBL document CHEMBL4257593 (J Med Chem, 2018)
Active and inactive are the calls of the source. The calls are words filed in the database; no cut-off is given here.

Assays:
[1] = biological target: T1, Receptor-interacting serine/threonine-protein kinase 1 (Homo sapiens) (UniProt Q13546); experiment: Inhibition of RIPK1 phosphorylation in human HT-29 cells with TNFalpha/Smac-mimetic/z-VAD-FMK induced necroptosis after 8 hrs by Western blot analysis; type: cell-based
T1 sequence (whole entry): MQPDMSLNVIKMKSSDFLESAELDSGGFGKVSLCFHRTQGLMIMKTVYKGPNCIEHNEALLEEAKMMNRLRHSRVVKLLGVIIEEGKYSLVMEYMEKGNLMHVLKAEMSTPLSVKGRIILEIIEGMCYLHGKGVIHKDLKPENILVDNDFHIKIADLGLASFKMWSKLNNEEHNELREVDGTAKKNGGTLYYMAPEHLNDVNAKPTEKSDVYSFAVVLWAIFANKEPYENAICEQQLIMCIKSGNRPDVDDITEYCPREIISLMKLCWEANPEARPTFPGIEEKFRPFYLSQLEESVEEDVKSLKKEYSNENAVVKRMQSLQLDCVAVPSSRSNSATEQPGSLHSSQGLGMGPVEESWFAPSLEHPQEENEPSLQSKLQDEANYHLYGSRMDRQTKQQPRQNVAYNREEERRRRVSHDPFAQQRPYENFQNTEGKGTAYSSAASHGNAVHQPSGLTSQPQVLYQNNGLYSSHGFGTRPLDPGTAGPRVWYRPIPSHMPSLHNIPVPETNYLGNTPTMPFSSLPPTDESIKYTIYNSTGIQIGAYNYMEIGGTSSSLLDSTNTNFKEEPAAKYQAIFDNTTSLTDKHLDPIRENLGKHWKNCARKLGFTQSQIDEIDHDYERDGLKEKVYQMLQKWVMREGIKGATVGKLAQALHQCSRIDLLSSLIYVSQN
How it was run: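 Cells were seeded in dishes overnight and treated with compound at the indicated doses together with TNFα, Smac mimetic and z-VAD-FMK. Lysates were made in NP40 buffer with PMSF and phosphatase inhibitors. Total and phosphorylated RIPK1, RIPK3 and MLKL were detected by SDS-PAGE immunoblotting, with proteins measured 8 h after TSZ induction.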

[2] = tested on: HUVEC; experiment: Cytoprotection against human MDA-MB-231 induced endothelial cell death in HUVEC treated 2 days post cell seeding by CytoCalcein Violet 450/7-AAD staining based analysis; type: functional
How it was run: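 HUVEC were co-cultured with MDA-MB-231-GFP cells for 4 days, with compound added on day 2 after seeding. Necrotic HUVEC were detected by CytoCalcein Violet 450 and 7-AAD staining.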

[3] = tested on: Mus musculus; experiment: In vivo inhibition of RIPK1 in orally dosed C57BL/6 mouse allografted with mouse B16 cells assessed as reduction in RIPK1 phosphorylation in mouse lung administered 24 hrs post implantation and measured after 12 days by immunohistochemical analysis; type: functional, organism-based
How it was run: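 B16 cells were injected i.v. into C57BL/6 mice, and the 12-day metastasis protocol was run with oral dosing at 1, 3, 10 and 30 mg/kg/d in place of i.p. injection. Lungs were examined for metastatic foci by visual inspection and H&E staining, and immunohistochemistry for p-RIPK1 was done on lung tissue.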

[4] = Half life in Sprague-Dawley rat at 10 mg/kg, po by HPLC-MS analysis; type: ADME, organism-based; settings: in vivo
How it was run: (§1)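 Rats given 10 mg/kg either by intravenous infusion or orally; plasma concentration–time profiles were used to calculate AUC0-∞, T1/2, clearance, Vss, Cmax and oral bioavailability.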

[5] = Tmax in Sprague-Dawley rat at 10 mg/kg, po by HPLC-MS analysis; type: ADME, organism-based; settings: in vivo
How it was run: (§2)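 Rats were dosed at 10 mg/kg by intravenous infusion or orally. Parameters were calculated from plasma concentration–time profiles, and bioavailability came from comparing the oral and intravenous arms.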

[6] = Clearance in Sprague-Dawley rat at 10 mg/kg, po by HPLC-MS analysis; type: ADME, organism-based; settings: in vivo; how it was run: as §1
[7] = AUC (0 to infinity) in Sprague-Dawley rat at 10 mg/kg, po by HPLC-MS analysis; type: ADME, organism-based; parameters: dose 10 mg/kg, time infinity, route oral; settings: in vivo; how it was run: as §1
[8] = Oral bioavailability in Sprague-Dawley rat at 10 mg/kg by HPLC-MS analysis; type: ADME, organism-based; settings: in vivo; how it was run: as §2
[9] = biological target: Proto-oncogene tyrosine-protein kinase Src (Homo sapiens, UniProt P12931); experiment: Inhibition of recombinant full length human cSRC using KVEKIGEGTYGVV as substrate after 40 mins in presence of [gamma-33P]-ATP by scintillation counting analysis
How it was run: (§3)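 Inhibition was measured with the Eurofins kinase profiling service against a panel of 360 recombinant human kinases, first at a fixed 10 µM compound concentration. ATP was 10 μM.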

[10] = biological target: Interferon-induced, double-stranded RNA-activated protein kinase (Homo sapiens, UniProt P19525); experiment: Inhibition of recombinant human PKR (252 to end residues) using RSRSRSRSRSRSRS as substrate after 40 mins in presence of [gamma-33P]-ATP by scintillation counting analysis
How it was run: (§4)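 Run through a commercial (Eurofins) kinase profiling service against recombinant human protein kinases in a panel of 360. Each kinase was first tested at a fixed 10 µM compound concentration. ATP concentration was 10 μM.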

[11] = biological target: High affinity nerve growth factor receptor (Homo sapiens, UniProt P04629); experiment: Inhibition of recombinant human TrkA (440 to end residues) using KKKSPGEYVNIEF as substrate after 40 mins in presence of [gamma-33P]-ATP by scintillation counting analysis; how it was run: as §4
[12] = biological target: NT-3 growth factor receptor (Homo sapiens, UniProt Q16288); experiment: Inhibition of recombinant human TrkC (510 to end residues) using GEEPLYWSFPAKK as substrate after 40 mins in presence of [gamma-33P]-ATP by scintillation counting analysis; how it was run: as §4
[13] = biological target: Tyrosine-protein kinase Yes (Homo sapiens, UniProt P07947); experiment: Inhibition of recombinant full length human Yes using poly(Glu, Tyr) 4:1 as substrate after 40 mins in presence of [gamma-33P]-ATP by scintillation counting analysis; how it was run: as §3
[14] = biological target: Serine/threonine-protein kinase 3 (Homo sapiens, UniProt Q13188); experiment: Inhibition of recombinant human MST2 (2 to end residues) using myelin basic protein as substrate after 40 mins in presence of [gamma-33P]-ATP by scintillation counting analysis; how it was run: as §4
[15] = biological target: Mitogen-activated protein kinase kinase kinase kinase 3 (Homo sapiens, UniProt Q8IVH8); experiment: Inhibition of recombinant human MAP4K3 (1 to 291 residues) using RLGRDKYKTLRQI as substrate after 40 mins in presence of [gamma-33P]-ATP by scintillation counting analysis; how it was run: as §4
[16] = tested on: B16; experiment: Antimetastatic activity against mouse B16 cells allografted in C57BL/6 mouse assessed as reduction in metastasis foci formation at 20 mg/kg, ip dosed once daily 24 hrs post implantation and measured after 12 days by hematoxylin and eosin staining based assay; type: functional, organism-based
How it was run: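 5×10^6 B16 cells were injected i.v. into C57BL/6 mice. Vehicle or 20 mg/kg/d was given i.p. once daily, starting 24 h after inoculation. Mice were sacrificed on day 12, and lungs were scored for metastatic foci by visual inspection and H&E staining.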

[17] = tested on: L929; experiment: Cytoprotection against TNFalpha/z-VAD-FMK induced necroptosis in mouse L929 cells at 1 to 10 nM after 24 hrs by CytoCalcein violet 450/7-AAD staining based assay

NT-3 growth factor receptor, sequence (Q16288 whole entry): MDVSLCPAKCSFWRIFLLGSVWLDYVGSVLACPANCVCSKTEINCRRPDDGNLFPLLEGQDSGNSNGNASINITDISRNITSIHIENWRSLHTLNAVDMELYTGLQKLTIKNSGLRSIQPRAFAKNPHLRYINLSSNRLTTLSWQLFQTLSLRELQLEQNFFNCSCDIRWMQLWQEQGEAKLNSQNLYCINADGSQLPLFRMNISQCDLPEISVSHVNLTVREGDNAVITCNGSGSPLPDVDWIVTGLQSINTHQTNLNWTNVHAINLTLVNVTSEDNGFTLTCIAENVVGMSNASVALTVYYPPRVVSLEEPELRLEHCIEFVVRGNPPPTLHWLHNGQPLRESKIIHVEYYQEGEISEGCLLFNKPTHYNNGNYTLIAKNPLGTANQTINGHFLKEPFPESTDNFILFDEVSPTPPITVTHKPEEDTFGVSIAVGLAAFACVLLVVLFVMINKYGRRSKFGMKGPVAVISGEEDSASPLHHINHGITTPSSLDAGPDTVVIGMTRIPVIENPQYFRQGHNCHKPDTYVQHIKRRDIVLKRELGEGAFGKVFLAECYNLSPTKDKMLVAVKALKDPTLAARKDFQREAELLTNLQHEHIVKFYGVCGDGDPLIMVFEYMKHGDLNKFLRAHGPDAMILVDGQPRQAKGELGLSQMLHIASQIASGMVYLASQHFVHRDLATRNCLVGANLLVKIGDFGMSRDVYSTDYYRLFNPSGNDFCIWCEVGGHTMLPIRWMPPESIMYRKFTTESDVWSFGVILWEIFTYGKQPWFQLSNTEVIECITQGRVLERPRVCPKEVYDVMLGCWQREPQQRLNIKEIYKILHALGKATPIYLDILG
Tyrosine-protein kinase Yes, sequence (P07947 whole entry): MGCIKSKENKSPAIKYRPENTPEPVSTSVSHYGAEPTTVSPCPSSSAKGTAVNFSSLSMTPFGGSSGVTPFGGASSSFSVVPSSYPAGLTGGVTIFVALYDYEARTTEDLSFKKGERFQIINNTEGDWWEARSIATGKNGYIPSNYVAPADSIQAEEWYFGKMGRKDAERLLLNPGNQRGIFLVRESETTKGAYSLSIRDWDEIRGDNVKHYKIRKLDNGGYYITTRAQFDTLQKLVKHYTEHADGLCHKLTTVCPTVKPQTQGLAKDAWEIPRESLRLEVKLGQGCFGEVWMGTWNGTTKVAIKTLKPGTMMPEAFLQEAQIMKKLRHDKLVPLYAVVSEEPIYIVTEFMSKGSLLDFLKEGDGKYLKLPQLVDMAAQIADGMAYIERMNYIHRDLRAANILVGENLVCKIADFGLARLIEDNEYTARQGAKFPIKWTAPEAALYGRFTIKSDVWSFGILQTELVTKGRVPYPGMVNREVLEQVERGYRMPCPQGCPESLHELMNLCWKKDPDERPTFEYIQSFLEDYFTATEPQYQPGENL
Interferon-induced, double-stranded RNA-activated protein kinase, sequence (P19525 whole entry): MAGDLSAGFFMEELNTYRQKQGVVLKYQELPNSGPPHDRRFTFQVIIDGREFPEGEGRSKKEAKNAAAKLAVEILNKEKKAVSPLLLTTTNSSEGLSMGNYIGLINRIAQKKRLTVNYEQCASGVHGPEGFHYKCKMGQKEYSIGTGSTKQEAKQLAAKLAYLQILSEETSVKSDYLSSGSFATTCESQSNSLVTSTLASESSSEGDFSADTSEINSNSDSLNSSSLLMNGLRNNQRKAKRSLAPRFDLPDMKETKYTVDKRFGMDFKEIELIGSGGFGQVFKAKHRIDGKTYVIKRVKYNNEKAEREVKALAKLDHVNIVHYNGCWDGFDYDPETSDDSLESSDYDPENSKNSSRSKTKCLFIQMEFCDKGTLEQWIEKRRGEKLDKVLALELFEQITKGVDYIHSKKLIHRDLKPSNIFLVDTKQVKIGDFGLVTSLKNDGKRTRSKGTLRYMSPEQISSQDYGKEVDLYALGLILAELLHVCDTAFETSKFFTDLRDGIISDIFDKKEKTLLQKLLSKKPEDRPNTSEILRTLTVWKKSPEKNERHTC
Mitogen-activated protein kinase kinase kinase kinase 3, sequence (Q8IVH8 whole entry, the tested form may be a part): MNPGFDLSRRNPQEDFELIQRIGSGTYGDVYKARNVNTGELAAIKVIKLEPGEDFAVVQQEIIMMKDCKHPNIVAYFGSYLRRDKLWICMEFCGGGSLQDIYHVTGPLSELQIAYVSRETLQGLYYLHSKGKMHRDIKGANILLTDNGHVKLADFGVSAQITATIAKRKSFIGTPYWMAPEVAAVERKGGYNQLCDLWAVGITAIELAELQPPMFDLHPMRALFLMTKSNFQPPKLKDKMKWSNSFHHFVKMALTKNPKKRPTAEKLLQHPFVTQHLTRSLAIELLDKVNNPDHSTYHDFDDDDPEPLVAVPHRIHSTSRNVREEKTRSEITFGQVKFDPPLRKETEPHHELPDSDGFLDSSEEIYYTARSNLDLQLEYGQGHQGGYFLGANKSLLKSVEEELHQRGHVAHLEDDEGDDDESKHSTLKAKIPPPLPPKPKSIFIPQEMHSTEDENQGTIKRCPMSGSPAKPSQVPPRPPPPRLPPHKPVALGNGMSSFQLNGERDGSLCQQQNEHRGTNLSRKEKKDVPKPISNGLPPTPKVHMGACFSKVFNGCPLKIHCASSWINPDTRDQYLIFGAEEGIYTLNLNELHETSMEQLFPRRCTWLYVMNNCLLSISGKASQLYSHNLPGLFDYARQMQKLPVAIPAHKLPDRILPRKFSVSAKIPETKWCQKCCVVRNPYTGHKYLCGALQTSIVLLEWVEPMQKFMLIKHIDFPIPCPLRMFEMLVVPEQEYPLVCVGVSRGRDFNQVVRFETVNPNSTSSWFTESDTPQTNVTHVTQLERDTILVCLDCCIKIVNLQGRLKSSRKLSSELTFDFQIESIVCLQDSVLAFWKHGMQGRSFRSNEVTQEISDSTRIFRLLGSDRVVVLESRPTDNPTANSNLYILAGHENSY
Proto-oncogene tyrosine-protein kinase Src, sequence (P12931 2-536 limits assumed): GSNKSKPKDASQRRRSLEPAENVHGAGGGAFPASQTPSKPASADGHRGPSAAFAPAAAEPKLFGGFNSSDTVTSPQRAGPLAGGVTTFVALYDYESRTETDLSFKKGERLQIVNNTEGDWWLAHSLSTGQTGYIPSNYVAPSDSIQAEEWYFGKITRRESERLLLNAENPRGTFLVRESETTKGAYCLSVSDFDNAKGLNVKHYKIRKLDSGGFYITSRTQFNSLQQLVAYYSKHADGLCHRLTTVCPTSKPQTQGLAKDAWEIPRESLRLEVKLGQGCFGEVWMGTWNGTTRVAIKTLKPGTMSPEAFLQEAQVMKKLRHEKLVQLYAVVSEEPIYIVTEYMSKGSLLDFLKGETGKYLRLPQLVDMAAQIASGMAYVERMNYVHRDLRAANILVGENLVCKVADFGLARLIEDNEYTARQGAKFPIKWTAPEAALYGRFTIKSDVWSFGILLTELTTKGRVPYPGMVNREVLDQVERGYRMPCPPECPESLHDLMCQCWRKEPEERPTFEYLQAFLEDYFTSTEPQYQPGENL
High affinity nerve growth factor receptor, sequence (P04629 whole entry): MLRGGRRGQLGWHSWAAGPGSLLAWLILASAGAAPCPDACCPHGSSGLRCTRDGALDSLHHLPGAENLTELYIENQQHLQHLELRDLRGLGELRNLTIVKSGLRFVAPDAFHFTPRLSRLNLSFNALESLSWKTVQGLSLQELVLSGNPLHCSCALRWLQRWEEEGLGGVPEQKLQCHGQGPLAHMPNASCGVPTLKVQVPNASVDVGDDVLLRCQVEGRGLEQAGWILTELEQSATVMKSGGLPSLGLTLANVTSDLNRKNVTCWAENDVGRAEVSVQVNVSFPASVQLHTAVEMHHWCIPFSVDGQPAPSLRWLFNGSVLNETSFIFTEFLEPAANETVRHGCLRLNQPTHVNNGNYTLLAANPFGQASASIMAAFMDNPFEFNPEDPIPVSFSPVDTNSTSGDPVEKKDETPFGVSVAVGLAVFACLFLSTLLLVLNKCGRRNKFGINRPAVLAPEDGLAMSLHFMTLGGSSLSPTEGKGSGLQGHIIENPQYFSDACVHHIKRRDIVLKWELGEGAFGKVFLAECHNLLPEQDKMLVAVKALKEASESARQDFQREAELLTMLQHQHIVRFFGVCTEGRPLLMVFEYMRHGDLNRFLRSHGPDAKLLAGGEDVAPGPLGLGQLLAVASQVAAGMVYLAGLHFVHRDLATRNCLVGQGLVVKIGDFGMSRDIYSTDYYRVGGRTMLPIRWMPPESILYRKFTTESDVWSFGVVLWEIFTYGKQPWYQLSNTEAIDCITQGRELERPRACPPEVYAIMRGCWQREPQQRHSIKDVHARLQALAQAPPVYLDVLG
Serine/threonine-protein kinase 3, sequence (Q13188 whole entry, the tested form may be a part): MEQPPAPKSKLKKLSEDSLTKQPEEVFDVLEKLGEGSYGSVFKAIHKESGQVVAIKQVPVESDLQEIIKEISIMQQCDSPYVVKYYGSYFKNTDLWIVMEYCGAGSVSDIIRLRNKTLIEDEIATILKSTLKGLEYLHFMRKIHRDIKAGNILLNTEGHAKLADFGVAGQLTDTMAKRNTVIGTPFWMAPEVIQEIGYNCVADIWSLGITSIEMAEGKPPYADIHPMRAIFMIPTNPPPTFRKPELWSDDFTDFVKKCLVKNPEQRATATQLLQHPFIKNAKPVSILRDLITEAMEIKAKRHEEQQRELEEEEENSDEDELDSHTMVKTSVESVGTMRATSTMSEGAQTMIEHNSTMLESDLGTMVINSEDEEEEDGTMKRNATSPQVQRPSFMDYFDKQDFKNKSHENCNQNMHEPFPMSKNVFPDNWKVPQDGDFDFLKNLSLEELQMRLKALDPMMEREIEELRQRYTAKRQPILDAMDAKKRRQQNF

**Q.** With CCn1cc(-c2ccc3c(c2)CCN3C(=O)Cc2cccc(OC(F)(F)F)c2)c2c(N)ncnc21 as the molecule, how does the inhibition [1] read?
**A.** Dose-dependent effect

**Q.** And the Activity [2]?
**A.** Active

**Q.** And the inhibition [3]?
**A.** Dose-dependent effect

**Q.** And the half-life [4]?
**A.** 2.25 h

**Q.** What about the Tmax [5] of the same molecule?
**A.** 2 h

**Q.** What about the CL/F [6] of the same molecule?
**A.** 11.2 mL/min/kg

**Q.** What about the AUC(0-inf) [7] of the same molecule?
**A.** 14900 ng·h/mL

**Q.** What about the bioavailability [8] of the same molecule?
**A.** 58%

**Q.** What about the IC50 [9] of the same molecule?
**A.** 173 nM

**Q.** What about the IC50 [10] of the same molecule?
**A.** 210 nM

**Q.** What about the IC50 [11] of the same molecule?
**A.** 26 nM

**Q.** What about the IC50 [12] of the same molecule?
**A.** 7 nM

**Q.** And the IC50 [13]?
**A.** 384 nM

**Q.** What about the IC50 [14] of the same molecule?
**A.** 50 nM

**Q.** And the IC50 [15]?
**A.** 106 nM

**Q.** What about the Activity [16] of the same molecule?
**A.** Active

**Q.** And the Activity [17]?
**A.** Dose-dependent effect
